Measured values as given in ChEMBL document CHEMBL4007411, “Design, Synthesis, and Biological Evaluation of Coupled Bioactive Scaffolds as Potential Anticancer Agents for Dual Targeting of Dihydrofolate Reductase and Thioredoxin Reductase” (J Med Chem, 2017).
Active and inactive are the calls of the source. The rule behind the calls is not given here.

Key:
MCF7 = assay: Antiproliferative activity against human MCF7 cells after 72 hrs by MTT assay; type: functional; conditions: for GI50 / LC50 (concentration killing 50% of cells present at T0): MCF7, 72 h
Outline: (§1)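 Cells kept in RPMI 1640 with 10% FBS, penicillin and streptomycin at 37°C and 5% CO2. Seeded at 1.0 x 10^4/well and left to adhere overnight. Serial dilutions made in medium from DMSO stocks. MTT at 400 µg/ml final for 4 h, read at T0 and after 72 h. Formazan dissolved in DMSO:glycine pH 10.5, A550. GI50 and LC50 interpolated from absorbance versus log concentration.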

HCT-116 = assay: Antiproliferative activity against human HCT116 cells after 72 hrs by MTT assay; type: functional; conditions: for GI50 / CC50: HCT-116, 72 h; for CC50: read-out: LC50 (the source's name); outline: as §1
[1] = molecular target: T1, Thioredoxin reductase 1, cytoplasmic (Rattus norvegicus, UniProt O89049); assay: Inhibition of […] thioredoxin reductase after 60 mins by DTNB reduction assay
T1 sequence (O89049 whole entry): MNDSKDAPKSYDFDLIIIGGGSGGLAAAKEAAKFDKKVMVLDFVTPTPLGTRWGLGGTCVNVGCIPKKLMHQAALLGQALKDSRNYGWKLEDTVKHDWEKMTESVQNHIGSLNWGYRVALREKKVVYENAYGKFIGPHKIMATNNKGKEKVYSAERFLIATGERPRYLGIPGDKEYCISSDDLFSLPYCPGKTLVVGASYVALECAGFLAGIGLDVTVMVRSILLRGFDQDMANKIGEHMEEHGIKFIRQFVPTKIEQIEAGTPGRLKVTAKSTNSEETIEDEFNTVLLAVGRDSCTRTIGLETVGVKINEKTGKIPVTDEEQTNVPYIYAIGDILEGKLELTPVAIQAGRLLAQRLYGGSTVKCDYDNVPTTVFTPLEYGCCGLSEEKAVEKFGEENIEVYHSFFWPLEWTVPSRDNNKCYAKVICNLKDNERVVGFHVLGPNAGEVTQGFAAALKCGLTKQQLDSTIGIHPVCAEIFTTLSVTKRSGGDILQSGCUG
Outline: (§2)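 Rat liver TrxR at 2.1 units/ml preincubated with a range of test concentrations and 200 µM NADPH in 50 mM Tris-HCl, 1 mM EDTA, pH 7.5, at room temperature for 30 or 60 min. Equal volume of buffer with 5 mM DTNB and 200 µM NADPH then added. A412 followed over 2 min. Activity as % of vehicle Vmax; IC50 from log concentration plot.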

[2] = molecular target: T1, Thioredoxin reductase 1, cytoplasmic; assay: Inhibition of […] thioredoxin reductase after 30 mins by DTNB reduction assay; outline: as §2
Dihydrofolate reductase = molecular target: T2, Dihydrofolate reductase (Homo sapiens, UniProt P00374); assay: Inhibition of recombinant human DHFR assessed as reduction in conversion of DHF to THF measured every 30 secs for 6 mins by UV-Vis spectrophotometric method
T2 sequence (P00374 whole entry): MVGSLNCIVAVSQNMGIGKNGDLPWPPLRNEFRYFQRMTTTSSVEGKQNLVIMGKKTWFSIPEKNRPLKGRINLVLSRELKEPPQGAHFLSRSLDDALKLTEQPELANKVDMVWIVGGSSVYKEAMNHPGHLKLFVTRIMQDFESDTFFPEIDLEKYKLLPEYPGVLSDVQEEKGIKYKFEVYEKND

| Compound | growth inhibition (GI) (MCF7) | growth inhibition (GI) (HCT-116) | IC50 [1] | IC50 [2] | GI50 (MCF7) [nM] | LC50 (concentration killing 50% of cells present at T0) (MCF7) [µM] | GI50 (HCT-116) [nM] | CC50 (HCT-116) [µM] | IC50 ([1]; read-out: IC50) [µM] | IC50 (Dihydrofolate reductase) [nM] | IC50 ([2]; read-out: IC50) [µM] |
| --- | --- | --- | --- | --- | --- | --- | --- | --- | --- | --- | --- |
| O=C(Cc1ccccc1)Cc1ccccc1 | inactive | inactive | Not Active | Not Active | – | – | – | – | – | – | – |
| CC1(C)N=C(N)N=C(N)N1OCCCOc1ccc(C(=O)/C=C/c2ccccc2)cc1 | – | – | – | – | 85 | 34 | 16 | 55.2 | 32.4 | 9.2 | 49 |
| CC1(C)N=C(N)N=C(N)N1OCCOc1cccc(C(=O)/C=C/c2ccccc2)c1 | – | – | – | – | 719 | 40.7 | 170 | 49.9 | 6.9 | 35.6 | 10.8 |
| CC1(C)N=C(N)N=C(N)N1OCCOc1cccc(/C=C/C(=O)c2ccccc2)c1 | – | – | – | – | 623 | 38.8 | 145 | 52.2 | 4 | 59.2 | 5.7 |
| CC1(C)N=C(N)N=C(N)N1OCCCCOc1ccc(C(=O)/C=C/c2ccccc2)cc1 | – | – | – | – | 87 | 14.2 | 39 | 24 | 27 | 3.4 | 44.5 |
| CC1(C)N=C(N)N=C(N)N1OCCCCOc1cccc(/C=C/C(=O)c2ccccc2)c1 | – | – | – | – | 86 | 15.5 | 34 | 34.7 | 3.8 | 4.8 | 6 |
| CC1(C)N=C(N)N=C(N)N1OCCCCOc1ccc(/C=C/C(=O)c2ccccc2)cc1 | – | – | – | – | 141 | 14.8 | 26 | 42.9 | 21.1 | 4 | 31.6 |
| CC1(C)N=C(N)N=C(N)N1OCCCOc1cccc(/C=C/C(=O)c2ccccc2)c1 | – | – | – | – | 13 | 29.8 | 11 | 48.2 | 2.8 | 3.2 | 4.1 |
| CC1(C)N=C(N)N=C(N)N1OCCOc1ccc(/C=C/C(=O)c2ccccc2)cc1 | – | – | – | – | 512 | 47.7 | 706 | 81.9 | 21.1 | 53.4 | 29.8 |
| CC1(C)N=C(N)N=C(N)N1OCCOc1ccc(C(=O)/C=C/c2ccccc2)cc1 | – | – | – | – | 584 | 40.1 | 572 | 50.1 | 20.4 | 14.1 | 43.3 |
| CC1(C)N=C(N)N=C(N)N1OCCCOc1cccc(C(=O)CCc2ccccc2)c1 | – | – | – | – | 36 | 25.9 | 10 | 34.2 | – | 3.9 | – |
| CN(Cc1cnc2nc(N)nc(N)c2n1)c1ccc(C(=O)N[C@@H](CCC(=O)O)C(=O)O)cc1 [METHOTREXATE] | – | – | – | – | 24 | – | 15 | > 100 | – | – | – |
| NC1=NC2(CCCC2)N(OCCOc2cccc(C(=O)/C=C/c3ccccc3)c2)C(N)=N1 | – | – | – | – | 770 | 16.1 | 260 | 24.1 | 4.6 | 13.1 | 8 |
| CC1(C)N=C(N)N=C(N)N1OCCCOc1ccc(/C=C/C(=O)c2ccccc2)cc1 | – | – | – | – | 62 | 35.3 | 35 | 39 | 25.7 | 6.4 | 35.9 |
